Sampled rows, rich in hits. Any-hit rate of the full collection: about 4.5%.
MDM2 E3 inh – blocks human Mdm2 ubiquitin ligase activity; 0.11% of 210,000 active; Q00987; cell-based MDM2 ubiquitination luciferase reporter, 2 h; 0 = plate control, 100 = twice control, blank-subtracted; signal enhancement, % at 5 µM;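 active = signal enhancement of 30% or more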;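 also: luminescence tracks abundance of the self-degrading MDM2-luciferase fusion protein; higher signal means inhibition of MDM2 E3 ligase activity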
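test system = mammalian cells stably expressing self-ubiquitinating, self-degrading MDM2 E3–luciferase fusion | quantity = 2000 cells/well | incubation = cell settling 4 h, compound treatment 2 h, both 37 °C | signal = luminescence with SteadyLite reagent, 15 min at room temperature | evaluation = % enhancement relative to plate controls after blank subtraction | benchmarks = plate controls and plate blanks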
NF-kB expr up – compounds increasing NF-kB expression in human neuronal cells | 1.6% of 190,000 active | fold change at 12.5 µM | NF-kB reporter expression; hits give high values | AID 1239; in the data active = fold change above about 3.3
AHR activator – activates the human aryl hydrocarbon receptor; AHR-responsive luciferase reporter cells, luminescence; activation, % at 5 µM; 2.5% of 320,000 active; AID 2796; in the data active = activation above about 47%;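 also: 0% = vehicle wells and 100% = reference agonist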
Target sequence (P35869 whole entry, looked up): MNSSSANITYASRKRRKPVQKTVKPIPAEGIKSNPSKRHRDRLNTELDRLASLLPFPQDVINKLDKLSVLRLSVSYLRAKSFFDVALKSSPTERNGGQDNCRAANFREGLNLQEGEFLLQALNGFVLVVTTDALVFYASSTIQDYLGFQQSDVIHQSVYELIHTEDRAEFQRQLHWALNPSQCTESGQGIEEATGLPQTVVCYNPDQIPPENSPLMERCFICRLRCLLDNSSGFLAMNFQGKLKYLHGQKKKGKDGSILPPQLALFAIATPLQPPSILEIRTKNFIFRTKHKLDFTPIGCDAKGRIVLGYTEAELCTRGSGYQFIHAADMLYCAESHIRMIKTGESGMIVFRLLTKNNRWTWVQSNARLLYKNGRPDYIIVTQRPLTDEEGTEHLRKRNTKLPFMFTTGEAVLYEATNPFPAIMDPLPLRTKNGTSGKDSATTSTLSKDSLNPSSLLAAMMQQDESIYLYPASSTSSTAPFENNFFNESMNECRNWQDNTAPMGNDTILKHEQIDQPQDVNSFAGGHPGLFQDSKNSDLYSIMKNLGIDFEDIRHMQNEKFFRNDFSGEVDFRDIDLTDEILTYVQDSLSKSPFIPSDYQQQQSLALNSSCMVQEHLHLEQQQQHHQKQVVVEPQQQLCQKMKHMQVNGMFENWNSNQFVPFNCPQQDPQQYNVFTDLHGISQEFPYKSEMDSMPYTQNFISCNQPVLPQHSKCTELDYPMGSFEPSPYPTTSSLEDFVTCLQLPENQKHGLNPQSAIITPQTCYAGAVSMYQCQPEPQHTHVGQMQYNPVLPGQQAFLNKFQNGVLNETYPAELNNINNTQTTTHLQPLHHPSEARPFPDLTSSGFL
APP 5'UTR act – activates APP 5'UTR luciferase reporter | SH-SY5Y APP 5'UTR luciferase reporter, luminescence; zero percent = DMSO vehicle wells | activation, % at 2 µM | 1% of 190,000 active;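 active = activation above a set limit, based on mean plus 3 SD of controls, cut at about 140% in these data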
STAT1 activator – activators of IFN-gamma induced STAT1 signaling. NIH 3T3 STAT1-luciferase reporter, luminescence; 100% = IFN-gamma alone, no compound. activation (% of control), % at 5.5 µM. 2.6% of 200,000 active;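 active = activation above the screen-wide mean activation plus 3 SD, cut at about 130% in these data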;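 also: raw ratio to IFN-gamma control signal so 100% means no change and 0% no light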
PERK inh – human PERK inhibition, primary cell-based screen; CHO PERK-DD fusion, SEAP luminescence translation reporter; AID 1416; 0.17% of 220,000 active; inhibition, % at 5.6 µM;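 active = inhibition above the mean inhibition of all tested compounds plus 3 SD, set separately per screening campaign, cut at about 2.9% in these data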;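 also: PERK kinase domain activated by AP20187 dimerizer at 100 nM; 0% = DMSO with dimerizer and 100% = rapamycin at 8.4 µM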
Numbers without * were called inactive; nt = no result given.

SMILES	MDM2 E3 inh	NF-kB expr up	AHR activator	APP 5'UTR act	STAT1 activator	PERK inh
O=C(c1ccc(NS(=O)(=O)c2ccc3[nH]c(=O)[nH]c3c2)cc1)N1CCCC(C(F)(F)F)C1 (stereo not drawn)	nt	nt	-0.3	nt	nt	nt
c1ccc2c(c1)[nH]c1c(N3CCOCC3)ncnc12	-7.2	0.69	36.5	4.1	81.3	1.0
CC(C)CCn1nnnc1CN1CCN(c2ccccc2)CC1	-11.9	1	1.6	11.7	105.0	1.4
CC(=O)NCCNC(=O)c1ccc(CSc2ccc(Cl)cc2)cc1	-20.0	1.24	14.3	146.7*	141.6*	0.8
Cc1ccc(Nc2nc(N)nc(CSc3nc(C)cc(C)n3)n2)cc1	3.9	0.78	44.8	5.6	106.5	-1.5
CCN(CC(=O)NCc1cccs1)C(=O)c1ccc(S(=O)(=O)Nc2cccc(C)c2C)cc1	nt	nt	-1.7	nt	nt	nt
O=C(CC(Nc1ccccc1Cl)C(=O)O)c1ccccc1 (stereo not drawn)	-28.1	0.61	5.7	172.3*	127.3	0.1
Cc1ccc(C(=O)Nc2ccc3c(c2)OCCO3)c(C)c1	nt	nt	-11.6	nt	nt	nt
CC(Cc1ccccc1)NC(=O)c1ccc([N+](=O)[O-])cc1 (stereo not drawn)	-18.1	3.12	3.0	103.8	143.4*	0.9
CCc1nnc(NC(=O)c2ccc(OC)cc2)s1	-51.0	4.01*	-1.8	128.7	89.4	0.6
CC(=O)Nc1ccc(C2Nc3ccccc3C(=O)N2C2CCCCC2)cc1 (stereo not drawn)	1.4	3.43*	17.0	5.7	104.2	-0.6
O=C1CSC(c2ccccn2)N1c1ccc(F)cc1F (stereo not drawn)	-11.9	0.93	-0.1	12.3	102.3	0.4
CCCc1ccc(OCc2ccc(C(=O)O)o2)c(OC)c1	-4.6	4.23*	1.9	82.5	127.0	0.1
Cc1ccc(C(=O)Nc2nnc(SCC(=O)N3CCCc4ccccc43)s2)cc1	-66.3	7.12*	10.9	58.8	82.1	0.6
CCOc1ccc(CCNC(=O)c2cnc(C)cn2)cc1OCC	nt	nt	8.1	nt	nt	nt
Cc1ccc(-n2[nH]c(=O)c(-c3ccccn3)c2C)cc1	-82.4	0.97	25.6	2.6	29.9	0.4
COc1ccc(-c2cc(C(=O)Nc3ccc(C(N)=O)cc3)c3ccccc3n2)cc1OC	-17.2	1.02	52.1*	25.1	119.8	-0.2
O=C(N/N=C/c1cccnc1)c1cc(-c2ccccc2Cl)nc2ccccc12	nt	nt	23.5	nt	nt	nt
O=C(O)c1ccc2c(c1)N(Cc1ccccc1F)C(=O)c1ccccc1S2=O (stereo not drawn)	71.0*	1.6	-0.7	-2.1	86.0	-0.2
Cc1ccc(S(=O)(=O)N(C)c2ccc(OCC(=O)Nc3nc4c(ccc5ccccc54)s3)cc2)cc1	-8.5	0.85	47.1*	-6.2	90.5	-0.2
Cc1ccc(O)c(/C=N/NC(=O)c2[nH]ncc2Br)c1	-28.2	8.05*	24.8	-1.5	131.4*	1.0
O=C(COc1ccc([N+](=O)[O-])cc1)N(C1CCCCC1)C1CCS(=O)(=O)C1 (stereo not drawn)	nt	nt	-0.5	nt	nt	nt
O=C(O)c1ccc(N/N=C/c2ccc(-c3cc(Cl)ccc3Cl)o2)cc1	-32.0	nt	19.5	nt	nt	0.1
COc1ccccc1OCC(=O)Nc1ccccn1	1.3	1.13	2.7	125.4	128.7*	0.2
CCN1C(=O)[C@@H]2[C@@H](c3ccc(-c4ccc5c(c4)OCO5)c(OC)c3)N3CCC[C@@]3(C(=O)OC)[C@@H]2C1=O	nt	nt	2.8	nt	nt	nt
SMILES	MDM2 E3 inh	NF-kB expr up	AHR activator	APP 5'UTR act	STAT1 activator	PERK inh
CCOc1ccc(N(CC)C(=O)CCS(=O)(=O)c2cccc3nonc23)cc1	nt	nt	-0.3	nt	nt	nt
Cc1cc(C)n(CCC(=O)N/N=C/c2c(O)ccc3ccccc23)n1	nt	nt	62.1*	nt	nt	0.8
CCOC(=O)COc1ccc2c(c1)c(C(C)=O)c(C)n2-c1ccc(OC)cc1	nt	nt	2.4	nt	nt	nt
COc1ccc(CNC(=O)[C@@H](C)NC(=O)C2CCN(C(=O)[C@@H](N)CCSC)CC2)cc1	nt	nt	0.1	nt	nt	nt
O=C(NCc1cccnc1)C(=O)Nc1nccs1	-32.3	1.11	9.6	2.1	103.5	1.7
Oc1ccccc1Cc1c(O)ccc2ccccc12	nt	nt	10.9	nt	nt	nt
CCOc1ccc2nc(N/C(N)=N/C(=S)Nc3ccc(C)c(C)c3)nc(C)c2c1	-3.7	1.07	7.8	-5.3	90.6	0.6
CCOC(=O)COn1c(=O)c(-c2cccs2)[n+]([O-])c2ccccc21	-28.5	1.02	7.2	7.2	102.2	-0.3
Fc1ccc(Nc2nc(-c3ccncc3)cs2)cc1	0.0	1.25	11.7	105.9	143.9*	1.1
CCc1ccc(C(=O)NNC(=O)CCC2CCCCC2)cc1	nt	nt	-0.3	nt	nt	nt
Cc1ccccc1-n1cnc2cc(NCc3cccs3)ccc21	-30.7	1.38	-0.5	12.3	103.0	-0.5
COC(=O)c1cc(=O)nc2sc(-c3ccc(F)cc3)nn12	-2.4	1	-1.1	14.7	100.2	0.9
CC(=O)Nc1ccc2ccccc2c1	6.0	1.71	2.7	-5.4	99.0	-0.5
Cc1c(N=Nc2ccc(O)cc2)c(=O)n(-c2ccccc2)n1C	-1.3	1.35	56.5*	-9.6	99.9	-0.8
CCNc1nc(NCC)n2c(SCC(=O)Nc3ccc(CC)cc3)nnc2n1	nt	nt	49.8*	nt	nt	nt
CCOC(=O)N1CCN(C(=O)CSCc2ccc(Cl)cc2)CC1	-11.8	1.28	4.3	23.0	102.2	0.2
CC1CCN(c2oc(-c3ccccc3Cl)nc2C#N)CC1	-14.8	3.7*	13.9	80.5	120.7	0.3
NNC(=O)c1cccc(COc2cccc(Br)c2)c1	-9.2	1.8	51.5*	43.1	111.0	0.8
c1ccc(Nc2nc(-c3ccncc3)cs2)cc1	-4.2	2.09	13.7	39.8	145.3*	0.8
COc1ccc(-c2cc(=Nc3ccc(C(=O)O)cc3)c3cc(C)ccc3o2)cc1	-8.7	3.03	-6.1	209.4*	116.6	-0.4
CC1CCCCC1NC(=O)c1cccc(N2C(=O)C3C4C=CC(C4)C3C2=O)c1 (stereo not drawn)	nt	nt	0.0	nt	nt	nt
O=C(CNC(=O)c1ccc(Br)o1)NNC(=O)COc1ccccc1Cl	nt	nt	2.0	nt	nt	nt
CCOc1ccc(OCC(=O)Nc2nccs2)cc1	-82.0	2.62	14.9	156.6*	42.7	0.4
O=C(Nc1ccccc1Cl)c1cc2ccccc2o/c1=N\O	nt	nt	76.1*	nt	nt	nt
O=S1(=O)N=C(Oc2ccccc2)c2ccccc21	3.2	1.21	2.1	-8.0	95.6	2.9*
SMILES	MDM2 E3 inh	NF-kB expr up	AHR activator	APP 5'UTR act	STAT1 activator	PERK inh
O=C(CN1CCN(CC(=O)Nc2ccccc2Cc2ccccc2)CC1)Nc1ccccc1Cl	nt	nt	0.6	nt	nt	nt
O=C(O)c1cc(N/N=C/c2cccs2)ccc1Cl	-22.0	1.94	17.9	151.9*	108.4	0.8
O=C(N/N=C/c1cccnc1)c1cc(C2CC2)nc2ccccc12	nt	nt	48.1*	nt	nt	nt
COc1ccc(CCC(=O)Nc2sccc2C#N)cc1	-14.6	2.35	-5.4	130.1	130.1*	0.8
O=C(CN1C(=O)COc2ccc(S(=O)(=O)N3CCOCC3)cc21)NCc1ccco1	-4.1	nt	0.3	nt	nt	1.9
CCOCc1nnc(NC(=O)c2cccc(OC)c2)s1	-3.2	2.87	26.8	22.1	117.1	1.0
